{"source": "paper PMC10549236", "about": "(RSC Chemical Biology, 2023)", "key": {"P. aeruginosa QS system": {"tested_on": "P. aeruginosa QS system", "conditions": "cited from earlier work"}, "P. aeruginosa": {"tested_on": "P. aeruginosa", "assay": "Bacterial viability assay", "type": "cell-based, Pseudomonas aeruginosa", "outline": "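Broth dilution in 96-well plates. Test compound at 0.5–6 μg mL−1 in 0.5 μg mL−1 steps was mixed 1:1 by volume with log-phase P. aeruginosa at 10^6 CFU mL−1 and incubated at 37 °C for 22–24 h. Growth was read as OD600, with wells in duplicate.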"}, "[1]": {"tested_on": "P. aeruginosa established biofilms", "assay": "Biofilm eradication assay", "type": "cell-based, Pseudomonas aeruginosa", "conditions": "40 μM, third day, 48 h-old biofilm, control = 100%", "outline": "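P. aeruginosa was grown in M9 in 6-well plates at 37 °C for 48 h to form mature biofilm. Test compound was then added at 10, 20 or 40 μM and culture continued 2 or 3 days. Wells were PBS-washed ×3, dried, stained with 0.1% crystal violet for 15 min, rinsed, solubilised in 30% acetic acid and read at A595. Untreated was set to 100%; triplicates.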"}, "P. aeruginosa biofilm": {"tested_on": "P. aeruginosa biofilm", "assay": "Biofilm inhibition assay", "type": "cell-based, Pseudomonas aeruginosa", "conditions": "0.08 μM, 48 h, static, versus negative control"}, "pyocyanin": {"tested_on": "pyocyanin", "assay": "Pyocyanin secretion assay", "type": "cell-based, Pseudomonas aeruginosa", "conditions": "0.08 μM, 20 h", "outline": "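P. aeruginosa was cultured with 0.08 μM test compound at 37 °C for about 20 h to OD600 2. Pigment was extracted from about 10 mL of supernatant with chloroform, back-extracted into 0.2 M HCl, and pyocyanin read at A520.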"}, "[2]": {"tested_on": "hitAB gene knockout P. aeruginosa mutant (ΔhitAB)", "assay": "Gallium uptake assay by ICP-MS, ΔhitAB mutant", "type": "cell-based, Pseudomonas aeruginosa", "conditions": "0.16 μM, ICP-MS over time", "outline": "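Wild-type and ΔhitAB P. aeruginosa overnight cultures were diluted to OD600 0.1 with 0.16 μM test compound. 5 mL aliquots were taken hourly up to 5 h. Pellets were washed ×3 in PBS with 1 mM EDTA, digested in 70% nitric acid at 60 °C for 2 h, diluted to 2% HNO3 and analysed for gallium by ICP-MS.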"}, "P. aeruginosa PAO1": {"tested_on": "P. aeruginosa PAO1", "assay": "Mouse wound infection model", "type": "in vivo", "conditions": "2 mg kg^−1 topical twice daily, 48 h post-infection", "outline": "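Female BALB/c mice (6–8 weeks, 18–22 g, n = 5 per group) had hair removed and a ~2 mm × 2 mm excisional flank wound made. The wound received ~5 × 10^8 CFU of PBS-washed static overnight PAO1 in 10 μL. Test compound at 2 mg kg−1 in cream was applied topically twice daily; vehicle cream served as control. At 48 h post-infection lesions were excised, homogenised and serially diluted for CFU.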"}}, "data": [{"smiles": "O=c1cc(-c2ccccc2)oc2cc(O)c(O)c(O)c12", "note": "[Baicalein]", "values": [{"measurement": "Activity against P. aeruginosa QS system", "setting": "P. aeruginosa QS system", "result": "antagonists against P. aeruginosa QS system"}]}, {"smiles": "O=c1cc(-c2ccccc2)oc2cc(O)cc(O)c12", "note": "[Chrysin]", "values": [{"measurement": "Activity against P. aeruginosa QS system", "setting": "P. aeruginosa QS system", "result": "antagonists against P. aeruginosa QS system"}]}, {"smiles": "O=[N+]([O-])[O-].O=[N+]([O-])[O-].O=[N+]([O-])[O-].[Ga+3]", "note": "[Ga(NO3)3]", "values": [{"measurement": "IC50", "setting": "P. aeruginosa", "result": 3.11, "unit": "µg/mL"}, {"measurement": "Biofilms remained", "setting": "[1]", "result": 30, "unit": "%"}, {"measurement": "Reduction of biofilm formation", "setting": "P. aeruginosa biofilm", "result": "approximately 50%"}, {"measurement": "Decrease in pyocyanin secretion", "setting": "pyocyanin", "result": 47, "unit": "%"}, {"measurement": "Gallium uptake rate of ΔhitAB mutant compared to WT", "setting": "[2]", "result": "significantly abrogated"}, {"measurement": "Lower number of CFU of P. aeruginosa compared to the control group", "setting": "P. aeruginosa PAO1", "result": 2, "unit": "log"}]}, {"smiles": "O=C1C[C@@H](c2ccc(O)cc2)Oc2cc(O)cc(O)c21", "note": "[Naringenin]", "values": [{"measurement": "Activity against P. aeruginosa QS system", "setting": "P. aeruginosa QS system", "result": "antagonists against P. aeruginosa QS system"}]}]}
